Measured values taken from PMC10286757 (Chemmedchem, 2022).

Legend:
[1] = system: Plasmodium falciparum strain 3D7; assay: parasite lactate dehydrogenase; format: cell-based; details: for viability at 20 µM / IC50: Plasmodium falciparum, 3D7, 48 h; for viability at 20 µM: read-out: Pf 3D7 % cell viability at 20 μM; for antiplasmodial activity in vitro (in words): Pf 3D7, pLDH assay, low micromolar range; for IC50: read-out: Pf 3D7 IC50
[2] = HeLa cell cytotoxicity assay; format: cell-based; details: human, HeLa cells
In short: (§1)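 HeLa cells were seeded at 2×10^4 per well in DMEM with 10 % FBS, 2 mM L-glutamine and antibiotics, then held overnight at 37 °C in 5 % CO2. Test compound was added to a final 20 μM for 48 h. Resazurin was then added to a final 50 μM for 4 h, and resorufin fluorescence was read at Ex560/Em590. Cell-free background was subtracted and results expressed as % viability against untreated wells.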

PfCDPK4 = target: T1, PfCDPK4 (Plasmodium falciparum, UniProt Q8IBS5); assay: Kinase Glo luciferase enzyme activity assay, recombinant PfCDPK4; format: biochemical
T1 sequence (Q8IBS5 1-528): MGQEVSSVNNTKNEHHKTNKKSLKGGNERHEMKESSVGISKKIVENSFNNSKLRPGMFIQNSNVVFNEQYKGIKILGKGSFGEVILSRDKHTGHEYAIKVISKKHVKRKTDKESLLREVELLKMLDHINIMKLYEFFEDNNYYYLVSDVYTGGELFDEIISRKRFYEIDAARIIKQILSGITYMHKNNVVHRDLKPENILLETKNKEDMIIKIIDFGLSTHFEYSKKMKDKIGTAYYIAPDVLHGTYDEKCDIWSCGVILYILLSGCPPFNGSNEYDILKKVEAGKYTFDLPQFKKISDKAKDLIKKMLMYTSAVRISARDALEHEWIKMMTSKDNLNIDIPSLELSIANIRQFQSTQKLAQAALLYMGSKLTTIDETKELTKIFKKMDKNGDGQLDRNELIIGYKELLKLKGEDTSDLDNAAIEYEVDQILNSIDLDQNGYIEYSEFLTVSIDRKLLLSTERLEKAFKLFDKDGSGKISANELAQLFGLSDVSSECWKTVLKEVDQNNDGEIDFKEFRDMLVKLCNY
In short: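 Recombinant PfCDPK4 was expressed in Rosetta E. coli at 20 °C by auto-induction, then purified by IMAC and size exclusion. The enzyme was used at 180 nM with 40 μM Syntide-2 and serial inhibitor dilutions in 20 mM HEPES pH 7.5, 0.1 % BSA, 10 mM MgCl2, ±1 mM CaCl2, 1 mM EGTA. Reactions were started with 10 μM ATP and run 90 min at 30 °C. Remaining ATP was read by Kinase-Glo luminescence, with positive and DMSO controls on each plate.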

HeLa cells = assay: HeLa cell cytotoxicity assay; format: cell-based; details: single concentration 20 μM
In short: as §1

Structure (SMILES) | viability at 20 µM [1] [%] | viability at 48 h, 20 µM [2] [%] | IC50 (PfCDPK4) [µM] | antiplasmodial activity in vitro (in words) [1] | IC50 [1] [µM] | cytotoxicity in vitro in HeLa cell assay (in words) (HeLa cells)
COc1ccc(-c2cn(CC3CC3)c3ncnc(N)c23)cc1OC [2 e, 7‐(Cyclopropylmethyl)‐5‐(3,4‐dimethoxyphenyl)‐7H‐pyrrolo[2,3‐d]pyrimidin‐4‐amine] | 110 ± 10.9 | 88.8 ± 0.7 | > 2 | – | – | –
COc1ccc(-c2cn(CC3CCN(C(C)=O)CC3)c3ncnc(N)c23)cc1OC [2 j, 1‐{4‐[(4‐Amino‐5‐(3,4‐dimethoxyphenyl)‐7H‐pyrrolo[2,3‐d]pyrimidin‐7‐yl)methyl]piperidin‐1‐yl}ethanone] | 2.8 ± 3.9 | 79.3 ± 0.8 | > 2 | moderate antiplasmodial activity | 12.1 ± 11.4 | –
CCOc1ccc2cc(-c3cn(CC4CCN(C(C)=O)CC4)c4ncnc(N)c34)ccc2c1 [2 g, 1‐{4‐[(4‐Amino‐5‐(2‐ethoxynaphthalen‐6‐yl)‐7H‐pyrrolo[2,3‐d]pyrimidin‐7‐yl)methyl]piperidin‐1‐yl}ethanone] | 9.3 ± 1.6 | 92.8 ± 5.7 | 0.53 ± 0.185 | moderate antiplasmodial activity | 14.2 ± 1.7 | –
CCN(CC)CCCC(C)Nc1ccnc2cc(Cl)ccc12 (stereo not shown) [Chloroquine, reference compound] | – | – | – | – | 0.015 | –
COc1ccccc1-c1cn(CC2CC2)c2ncnc(N)c12 [2 d, 7‐(Cyclopropylmethyl)‐5‐(2‐methoxyphenyl)‐7H‐pyrrolo[2,3‐d]pyrimidin‐4‐amine] | 107 ± 6 | 63.8 ± 1.5 | > 2 | – | – | –
COc1ccc(-c2cn(CCC3CCN(C(=O)OC(C)(C)C)CC3)c3ncnc(N)c23)cc1OC [2 l, tert ‐Butyl 4‐{2‐[4‐amino‐5‐(3,4‐dimethoxyphenyl)‐7H‐pyrrolo[2,3‐d]pyrimidin‐7‐yl]ethyl}piperidine‐1‐carboxylate] | 66.8 ± 3.9 | 82.4 ± 1.4 | > 2 | – | – | –
COc1ccc(-c2cn(Cc3ccccc3)c3ncnc(N)c23)cc1OC [2 q, 7‐Benzyl‐5‐(3,4‐dimethoxyphenyl)‐7H‐pyrrolo[2,3‐d]pyrimidin‐4‐amine] | 110 ± 4.2 | 95.4 ± 0.5 | – | – | – | –
COc1ccccc1-c1cn(Cc2ccccc2)c2ncnc(N)c12 [2 p, 7‐Benzyl‐5‐(2‐methoxyphenyl)‐7H‐pyrrolo[2,3‐d]pyrimidin‐4‐amine] | 72.4 ± 13.3 | 97 ± 12.5 | – | – | – | –
CCOc1ccc2cc(-c3cn(CCN4CCOCC4)c4ncnc(N)c34)ccc2c1 [2 m, 5‐(2‐Ethoxynaphthalen‐6‐yl)‐7‐(2‐morpholinoethyl)‐7H‐pyrrolo[2,3‐d]pyrimidin‐4‐amine] | 12 ± 2.6 | 47 ± 7 | – | moderate antiplasmodial activity | 8.2 ± 3.1 | moderate cytotoxicity
COc1ccc2cc(-c3cn(CC4CC4)c4ncnc(N)c34)ccc2c1 [2 a, 7‐(Cyclopropylmethyl)‐5‐(2‐methoxynaphthalen‐6‐yl)‐7H‐pyrrolo[2,3‐d]pyrimidin‐4‐amine] | 103 ± 8 | 93.6 ± 7.1 | – | – | – | –
COc1ccccc1-c1cn(CCC2CCN(C(=O)OC(C)(C)C)CC2)c2ncnc(N)c12 [2 k, tert ‐Butyl 4‐{2‐[4‐amino‐5‐(2‐methoxyphenyl)‐7H‐pyrrolo[2,3‐d]pyrimidin‐7‐yl]ethyl}piperidine‐1‐carboxylate] | 62 ± 2.1 | 78.9 ± 0.1 | – | – | – | –
CCOCCOc1ccc2cc(-c3cn(CC4CC4)c4ncnc(N)c34)ccc2c1 [2 c, 5‐[2‐(2‐Ethoxyethoxy)naphthalen‐6‐yl]‐7‐(cyclopropylmethyl)‐7H‐pyrrolo[2,3‐d]pyrimidin‐4‐amine] | 93.1 ± 1.4 | 73 ± 4.1 | – | – | – | –
COc1ccc2cc(-c3cn(CC4CCN(C(C)=O)CC4)c4ncnc(N)c34)ccc2c1 [2 f, 1‐{4‐[(4‐Amino‐5‐(2‐methoxynaphthalen‐6‐yl)‐7H‐pyrrolo[2,3‐d]pyrimidin‐7‐yl)methyl]piperidin‐1‐yl}ethanone] | 35.3 ± 2.2 | 92.1 ± 3.1 | 0.21 ± 0.068 | – | – | –
COc1ccc(-c2cn(CCN3CCOCC3)c3ncnc(N)c23)cc1OC [2 o, 5‐(3,4‐Dimethoxyphenyl)‐7‐(2‐morpholinoethyl)‐7H‐pyrrolo[2,3‐d]pyrimidin‐4‐amine] | 57 ± 6.6 | 88 ± 11.8 | > 2 | – | – | –
COc1ccccc1-c1cn(CC2CCN(C(C)=O)CC2)c2ncnc(N)c12 [2 i, 1‐{4‐[(4‐Amino‐5‐(2‐methoxyphenyl)‐7H‐pyrrolo[2,3‐d]pyrimidin‐7‐yl)methyl]piperidin‐1‐yl}ethanone] | 121 ± 8.6 | 93.3 ± 3.2 | > 2 | – | – | –
COc1ccccc1-c1cn(CCN2CCOCC2)c2ncnc(N)c12 [2 n, 5‐(2‐Methoxyphenyl)‐7‐(2‐morpholinoethyl)‐7H‐pyrrolo[2,3‐d]pyrimidin‐4‐amine] | 95 ± 1 | 112 ± 2.8 | > 2 | – | – | –
CCOCCOc1ccc2cc(-c3cn(CC4CCN(C(C)=O)CC4)c4ncnc(N)c34)ccc2c1 [2 h, 1‐{4‐{[5‐(2‐(2‐Ethoxyethoxy)naphthalen‐6‐yl)‐4‐amino‐7H‐pyrrolo[2,3‐d]pyrimidin‐7‐yl]methyl}piperidin‐1‐yl}ethanone] | 62.2 ± 9 | 94.4 ± 9.3 | > 2 | – | – | –
CCOc1ccc2cc(-c3cn(CC4CC4)c4ncnc(N)c34)ccc2c1 [2 b, 7‐(Cyclopropylmethyl)‐5‐(2‐ethoxynaphthalen‐6‐yl)‐7H‐pyrrolo[2,3‐d]pyrimidin‐4‐amine] | 24.1 ± 3.8 | 79.8 ± 3.3 | 0.369 ± 0.138 | moderate antiplasmodial activity | 18.7 ± 0.8 | –
